Measured values as given in ChEMBL document CHEMBL3120161, “Antimycobacterial activity of nitrogen heterocycles derivatives: bipyridine derivatives. Part III” (Eur J Med Chem, 2014).
Values after ≈ are worked out from the molar mass of the structure shown. Active and inactive are the calls of the source. The rule behind the calls is not given here.

Key:
[1] = system: Mycobacterium tuberculosis; assay: Antimycobacterial activity against Mycobacterium tuberculosis H37Rv ATCC 27294 after 7 days by broth microdilution assay; format: functional; settings: H37Rv ATCC 27294, 168 h
Method in brief: (§1)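 Cycle 1 HTS MABA: M. tuberculosis H37Rv ATCC 27294 in 7H12 broth, 384-well, final 1% DMSO. Ten twofold dilutions, typically 100 to 0.195 µg/mL. Amikacin controls at 0.17 and 3.20 µM; the high level serves as background for percent inhibition. 7 days at 37 °C, ~95% humidity. Fluorescence read at 535 nm excitation / 590 nm emission.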

[2] = system: Mycobacterium tuberculosis; assay: Antimycobacterial activity against Mycobacterium tuberculosis H37Rv ATCC 27294 after 7 days by microplate Alamar blue assay; format: functional, organism-based; settings: H37Rv ATCC 27294, 168 h; method in brief: as §1
[3] = system: Mycobacterium tuberculosis; assay: Antimycobacterial activity against Mycobacterium tuberculosis H37Rv ATCC 27294 at 12.5 to 50 ug/ml after 7 days by microplate Alamar blue assay relative to control; format: functional; method in brief: as §1
[4] = system: Mycobacterium tuberculosis; assay: Antimycobacterial activity against Mycobacterium tuberculosis H37Rv ATCC 27294 at 1.56 ug/ml after 7 days by microplate Alamar blue assay relative to control; format: functional; settings: H37Rv ATCC 27294, 168 h; method in brief: as §1
[5] = system: Mycobacterium tuberculosis; assay: Antimycobacterial activity against Mycobacterium tuberculosis H37Rv ATCC 27294 at 100 ug/ml after 7 days by microplate Alamar blue assay relative to control; format: functional; settings: H37Rv ATCC 27294, 168 h; method in brief: as §1
[6] = system: Mycobacterium tuberculosis; assay: Antimycobacterial activity against Mycobacterium tuberculosis H37Rv ATCC 27294 at 3.13 ug/ml after 7 days by microplate Alamar blue assay relative to control; format: functional; settings: H37Rv ATCC 27294, 168 h; method in brief: as §1
[7] = system: Mycobacterium tuberculosis; assay: Antimycobacterial activity against Mycobacterium tuberculosis H37Rv ATCC 27294 at 6.25 ug/ml after 7 days by microplate Alamar blue assay relative to control; format: functional; settings: H37Rv ATCC 27294, 168 h; method in brief: as §1
[8] = Cytotoxicity against mouse J774A1 cells assessed as cell viability at 75 ug/ml after 7 days by MTT assay relative to control; format: cell-based, J774.A1; settings: read-out: Activity
Method in brief: (§2)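 Uninfected murine J774 macrophages grown in RPMI 1640 with L-glutamine and FBS at 37 °C, 5% CO2. Cells seeded at 2.0 × 10^5 per well in 10% FBS, then switched to 1% FBS overnight. Run in parallel with the 7-day infection assay. […] Read out by MTT as percent viability.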

[9] = Cytotoxicity against mouse J774A1 cells assessed as cell viability at 7.5 ug/ml after 7 days by MTT assay relative to control; format: cell-based, J774.A1; settings: read-out: Activity; method in brief: as §2
[10] = Cytotoxicity against mouse J774A1 cells assessed as cell viability at 0.75 ug/ml after 7 days by MTT assay relative to control; format: cell-based, J774.A1; settings: read-out: Activity; method in brief: as §2
[11] = system: Mycobacterium tuberculosis; assay: Antimycobacterial activity against Mycobacterium tuberculosis H37Rv SRI 1345 infected in mouse J774A1 cells assessed as reduction in bacterial growth at 75 ug/ml after 7 days relative to control; format: functional, J774.A1
Method in brief: (§3)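 Murine J774 macrophages in RPMI 1640 with L-glutamine and FBS, seeded at 2.0 × 10^5 per well in 10% FBS, then switched to 1% FBS. Infected 4 h with H37Rv at MOI 5; unphagocytosed bacteria washed off. Compound added at three concentrations (0.75, 7.5, 75 µg/mL) for 7 days. At 0 and 7 days cells lysed with SDS, DNase-treated and plated on 7H10 for CFU; log reduction reported.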

[12] = system: Mycobacterium tuberculosis; assay: Antimycobacterial activity against Mycobacterium tuberculosis H37Rv SRI 1345 infected in mouse J774A1 cells assessed as reduction in bacterial growth at 7.5 ug/ml after 7 days relative to control; format: functional, J774.A1; method in brief: as §3
[13] = system: Mycobacterium tuberculosis; assay: Antimycobacterial activity against Mycobacterium tuberculosis H37Rv SRI 1345 incubated for 7 days under anaerobic condition measured after 7 days of recovery under gaseous condition by low oxygen recovery assay; format: functional
[14] = system: Mycobacterium tuberculosis; assay: […] activity against Mycobacterium tuberculosis H37Rv SRI 1345 after 16 to 21 days; format: functional
Method in brief: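 MBC, done after MIC testing in H37Rv SRI 1345: diluted aliquots from wells without macroscopic growth are plated on Middlebrook 7H10 agar and incubated 16–21 days at 37 °C. CFUs are counted. MBC is the lowest concentration giving 99.9% kill; rejection value is ≥40 colonies.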

[15] = system: Mycobacterium tuberculosis; assay: Antimycobacterial activity against Mycobacterium tuberculosis H37Rv SRI 1345 at MIC after 7 days by broth microdilution assay relative to control; format: functional
[16] = system: Mycobacterium tuberculosis; assay: Antimycobacterial activity against Mycobacterium tuberculosis H37Rv SRI 1345 after 7 days by broth microdilution assay; format: functional; settings: H37Rv SRI 1345, 168 h
[17] = system: Mycobacterium tuberculosis; assay: Antimycobacterial activity against Mycobacterium tuberculosis H37Rv SRI 1345 infected in mouse J774A1 cells assessed as reduction in bacterial growth at 0.75 ug/ml after 7 days relative to control; format: functional, J774.A1; method in brief: as §3
[18] = system: Mycobacterium tuberculosis; assay: Antimycobacterial activity against Mycobacterium tuberculosis H37Rv ATCC 27294 at 0.31 ug/ml after 7 days by microplate Alamar blue assay relative to control; format: functional; settings: H37Rv ATCC 27294, 168 h; method in brief: as §1
[19] = system: Mycobacterium tuberculosis; assay: Antimycobacterial activity against Mycobacterium tuberculosis H37Rv ATCC 27294 at 0.79 ug/ml after 7 days by microplate Alamar blue assay relative to control; format: functional; settings: H37Rv ATCC 27294, 168 h; method in brief: as §1
[20] = system: Mycobacterium tuberculosis; assay: Antimycobacterial activity against Mycobacterium tuberculosis H37Rv ATCC 27294 at 12.5 to 100 ug/ml after 7 days by microplate Alamar blue assay relative to control; format: functional; method in brief: as §1
[21] = system: Mycobacterium tuberculosis; assay: Antimycobacterial activity against Mycobacterium tuberculosis H37Rv ATCC 27294 at 25 ug/ml after 7 days by microplate Alamar blue assay relative to control; format: functional; settings: H37Rv ATCC 27294, 168 h; method in brief: as §1
[22] = system: Mycobacterium tuberculosis; assay: Antimycobacterial activity against Mycobacterium tuberculosis H37Rv ATCC 27294 at 50 ug/ml after 7 days by microplate Alamar blue assay relative to control; format: functional; settings: H37Rv ATCC 27294, 168 h; method in brief: as §1
[23] = system: Mycobacterium tuberculosis; assay: Antimycobacterial activity against Mycobacterium tuberculosis H37Rv ATCC 27294 at 12.5 ug/ml after 7 days by microplate Alamar blue assay relative to control; format: functional; settings: H37Rv ATCC 27294, 168 h; method in brief: as §1
[24] = system: Mycobacterium tuberculosis; assay: Antimycobacterial activity against Mycobacterium tuberculosis H37Rv ATCC 27294 at 6.5 ug/ml after 7 days by microplate Alamar blue assay relative to control; format: functional; settings: H37Rv ATCC 27294, 168 h; method in brief: as §1
[25] = system: Mycobacterium tuberculosis; assay: Antimycobacterial activity against Mycobacterium tuberculosis H37Rv ATCC 27294 at 0.08 ug/ml after 7 days by microplate Alamar blue assay relative to control; format: functional; settings: H37Rv ATCC 27294, 168 h
[26] = system: Mycobacterium tuberculosis; assay: Antimycobacterial activity against Mycobacterium tuberculosis H37Rv ATCC 27294 at 0.16 to 0.31 ug/ml after 7 days by microplate Alamar blue assay relative to control; format: functional; method in brief: as §1
[27] = system: Mycobacterium tuberculosis; assay: Antimycobacterial activity against Mycobacterium tuberculosis H37Rv ATCC 27294 at 0.63 ug/ml after 7 days by microplate Alamar blue assay relative to control; format: functional; settings: H37Rv ATCC 27294, 168 h; method in brief: as §1
[28] = system: Mycobacterium tuberculosis; assay: Antimycobacterial activity against Mycobacterium tuberculosis H37Rv ATCC 27294 at 1.25 to 5 ug/ml after 7 days by microplate Alamar blue assay relative to control; format: functional; method in brief: as §1

| Structure (SMILES) | MIC90 [1] [µM] | IC50 [2] [µg/mL] | IC90 [2] [µg/mL] | inhibition at 1.56 µg/mL [4] [%] | inhibition at 100 µg/mL [5] [%] | inhibition at 3.13 µg/mL [6] [%] | inhibition at 6.25 µg/mL [7] [%] | inhibition at 50 µg/mL [22] [%] | other results |
| --- | --- | --- | --- | --- | --- | --- | --- | --- | --- |
| CC[C@@H](CO)NCCN[C@@H](CC)CO [ETHAMBUTOL] | 12.5 (≈ 2.55 µg/mL) | < 1.56 | 32.8 (≈ 160 µM) | 69.1 | 90 | 84.3 | 86.6 | – | inhibition (INH) [3]: 89% |
| CCOC(=O)c1cc(C(=O)c2ccccc2)n2ccc(-c3cc[n+](CC(=O)c4ccc(OC)cc4)cc3)cc12.[Br-] | 12.5 | 3.88 | 13.1 | – | – | 38.6 | 65.1 | – | viability at 168 h, 75 ug/ml [8]: < 10%; viability at 168 h, 7.5 ug/ml [9]: 71%; viability at 168 h, 0.75 ug/ml [10]: 86%; fold change (FC) [11]: 3.11; fold change (FC) [12]: 2.65; INH [13]: 1.17 µg/mL; Activity [14]: inactive; inhibition (INH) [15]: 51%; MIC [16]: 2.34 µg/mL; fold change (FC) [17]: 1.19; MIC90 [18]: 12.5 µM; inhibition at 0.79 µg/mL [19]: 9.9%; inhibition (INH) [20]: 98.5% |
| CCc1nc(N)nc(N)c1-c1ccc(Cl)cc1 [PYRIMETHAMINE] | 100 (≈ 24.9 µg/mL) | 37.4 (≈ 150 µM) | 75 (≈ 301 µM) | – | 95.6 | – | – | 69.7 | inhibition at 25 µg/mL [21]: 26.7% |
| CCOC(=O)c1cc(C(N)=O)n2ccc(-c3ccncc3)cc12 | > 100 | > 100 | > 100 | 2.8 | -17 | – | – | 2 | inhibition at 12.5 µg/mL [23]: 4% |
| CCOC(=O)c1cc(C(=O)c2ccccc2)n2ccc(-c3ccncc3)cc12 | > 100 | > 100 | > 100 | 3 | -8.6 | 3.9 | – | – | inhibition at 6.5 µg/mL [24]: 0.2% |
| NCC[C@H](O)C(=O)N[C@@H]1C[C@H](N)[C@@H](O[C@H]2O[C@H](CN)[C@@H](O)[C@H](O)[C@H]2O)[C@H](O)[C@H]1O[C@H]1O[C@H](CO)[C@@H](O)[C@H](N)[C@H]1O [AMIKACIN] | 0.16 (≈ 0.0937 µg/mL) | 0.07 (≈ 0.12 µM) | 0.08 (≈ 0.137 µM) | – | – | – | – | – | inhibition at 0.08 µg/mL [25]: 79.8%; inhibition (INH) [26]: 96%; inhibition at 0.63 µg/mL [27]: 97.3%; inhibition (INH) [28]: 98% |
